Data as given in ChEMBL document CHEMBL1144150, “A new biflavonoid from Calophyllum panciflorum with antitumor-promoting activity” (J Nat Prod, 1999).

Key:
Format in all cases: cell-based
Raji [1] = assay: Antitumor-promoting activity assessed as TPA-induced EBV-early antigen activation in human Raji cells at 3.2 nmol after 48 hrs relative to TPA; conditions: human gammaherpesvirus 4
Raji [2] = assay: Antitumor-promoting activity assessed as TPA-induced EBV-early antigen activation in human Raji cells at 0.32 nmol after 48 hrs relative to TPA; conditions: human gammaherpesvirus 4
Raji [3] = assay: Antitumor-promoting activity assessed as TPA-induced EBV-early antigen activation in human Raji cells at 16 nmol after 48 hrs relative to TPA; conditions: human gammaherpesvirus 4
[4] = Cytotoxicity against human Raji cells assessed as cell viability at 0.32 nmol by trypan blue staining; conditions: read-out: Activity
Raji [5] = assay: Antitumor-promoting activity assessed as TPA-induced EBV-early antigen activation in human Raji cells at 32 nmol after 48 hrs relative to TPA; conditions: human gammaherpesvirus 4
Summary of the method: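 Raji cells (EBV genome-carrying lymphoblastoid, nonproducer) in RPMI 1640 with 10% FBS, 1×10⁶/mL, given 4 mM n-butyric acid plus 32 pmol TPA (20 ng/mL) and test compound; 37 °C, CO₂, 48 h. EA-positive cells scored by indirect immunofluorescence using NPC patient sera, ≥500 cells counted, three repeats. Expressed as % of butyric acid+TPA control (100%), mean ± S.D.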

[6] = Cytotoxicity against human Raji cells assessed as cell viability at 16 nmol by trypan blue staining; conditions: read-out: Activity
[7] = Cytotoxicity against human Raji cells assessed as cell viability at 3.2 nmol by trypan blue staining; conditions: read-out: Activity
[8] = Cytotoxicity against human Raji cells assessed as cell viability at 32 nmol by trypan blue staining; conditions: read-out: Activity

## O=C1c2c(O)cc(O)cc2O[C@H](c2ccc(O)cc2)[C@H]1c1c(O)cc(O)c2c1O[C@H](c1ccc(O)cc1)[C@@H](O)C2=O
Raji [1]
  Activity: 88.2%
Raji [2]
  Activity: 95.7%
Raji [3]
  Activity: 61%
[4]
  viability at 0.32 nmol: > 80%
Raji [5]
  Activity: 25.3%
[6]
  viability at 16 nmol: > 80%
[7]
  viability at 3.2 nmol: > 80%
[8]
  viability at 32 nmol: 70%

## O=C1c2c(O)cc(O)cc2O[C@@H](c2ccc(O)cc2)[C@@H]1c1c(O)cc(O)c2c(=O)c(O)c(-c3ccc(O)cc3)oc12 [GARCINIANIN]
Raji [1]
  Activity: 69.2%
Raji [2]
  Activity: 89.4%
Raji [3]
  Activity: 31.4%
[4]
  viability at 0.32 nmol: > 80%
[6]
  viability at 16 nmol: > 80%
[7]
  viability at 3.2 nmol: > 80%
[8]
  viability at 32 nmol: 70%

## O=C1C[C@@H](c2ccc(O)cc2)Oc2c1c(O)cc(O)c2[C@H]1C(=O)c2c(O)cc(O)cc2O[C@@H]1c1ccc(O)cc1
Raji [1]
  Activity: 82.9%
Raji [2]
  Activity: 100%
Raji [3]
  Activity: 48.2%
[4]
  viability at 0.32 nmol: > 80%
Raji [5]
  Activity: 19.4%
[6]
  viability at 16 nmol: > 80%
[7]
  viability at 3.2 nmol: > 80%
[8]
  viability at 32 nmol: 70%

## O=C1C[C@@H](c2ccc(O)c(O)c2)Oc2c1c(O)cc(O)c2[C@H]1C(=O)c2c(O)cc(O)cc2O[C@@H]1c1ccc(O)cc1
Raji [1]
  Activity: 71.3%
Raji [2]
  Activity: 90.6%
Raji [3]
  Activity: 42.5%
[4]
  viability at 0.32 nmol: > 80%
[6]
  viability at 16 nmol: > 80%
[7]
  viability at 3.2 nmol: > 80%
[8]
  viability at 32 nmol: 70%

## O=C1c2c(O)cc(O)cc2O[C@@H](c2ccc(O)cc2)[C@@H]1c1c(O)cc(O)c2c(=O)c(O)c(-c3ccc(O)c(O)c3)oc12 [PANCIBIFLAVONOL]
Raji [1]
  Activity: 75%
Raji [2]
  Activity: 94.4%
Raji [3]
  Activity: 50.2%
[4]
  viability at 0.32 nmol: > 80%
Raji [5]
  Activity: 22.1%
[6]
  viability at 16 nmol: > 80%
[7]
  viability at 3.2 nmol: > 80%
[8]
  viability at 32 nmol: 70%

## O=C1c2c(O)cc(O)cc2O[C@H](c2ccc(O)cc2)[C@H]1c1c(O)cc(O)c2c1O[C@H](c1ccc(O)c(O)c1)[C@@H](O)C2=O
Raji [1]
  Activity: 90.3%
Raji [2]
  Activity: 100%
Raji [3]
  Activity: 63.9%
[4]
  viability at 0.32 nmol: > 80%
Raji [5]
  Activity: 28.7%
[6]
  viability at 16 nmol: > 80%
[7]
  viability at 3.2 nmol: > 80%
[8]
  viability at 32 nmol: 70%

## O=C1c2c(O)cc(O)cc2O[C@H](c2ccc(O)cc2)[C@H]1c1c(O)cc(O)c2c(=O)cc(-c3ccc(O)c(O)c3)oc12 [MORELLOFLAVONE]
Raji [1]
  Activity: 72.6%
Raji [2]
  Activity: 91.2%
Raji [3]
  Activity: 40.1%
[4]
  viability at 0.32 nmol: > 80%
[6]
  viability at 16 nmol: > 80%
[7]
  viability at 3.2 nmol: > 80%
[8]
  viability at 32 nmol: 70%
